T cruzi repl: inhibitors of intracellular T. cruzi growth, primary screen, luminescence, NIH3T3 host cells; T. cruzi beta-gal in NIH3T3, 90 h; inhibition, % (concentration not given with the values); hit rate 1.4% among 300,000; AID 1885, 2009;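 active = mean inhibition across valid replicates above about 55%, limit read from the data; inconclusive = mean below that limit but half or more replicates reach it; inactive = mean below it, under half of replicates reach it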;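 note: signal also drops with host cell toxicity which is not excluded here; 0% = plate median of DMSO wells and 100% = zero luminescence signal; higher percent means less beta-gal luminescence so fewer parasites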
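Material: NIH/3T3 host cells with β-galactosidase reporter T. cruzi; Input: 5,000 host fibroblasts per well; Medium: DMEM, 2% fetal bovine serum; Compound: 50 nL DMSO compound solution per well; Schedule: 3 h host attachment, then at least 90 h co-culture; Detection: luminescent β-galactosidase signal after 60 min lysis.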
aSyn UTR inh: MLPCN primary screen, SNCA 5' untranslated region | alpha-synuclein 5'UTR reporter, inhibitor activity | inhibition, % (tested at 7.5 µM) | hit rate 0.82% among 300,000 | AID 1813, 2009; in the data active = inhibition above about 60%; inconclusive = no clear call, values can overlap the other calls;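 note: H4 neuroglioblastoma cells stably carrying SNCA 5'UTR luciferase fusion; 0% = DMSO wells and 100% = positive control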
Mdm2 MdmX PPI: inhibitors of human Mdm2-MdmX association, primary screen, cell-based, luminescence, split luciferase, SaOS-2, uHTS. Protein Mdm4 (Homo sapiens) + E3 ubiquitin-protein ligase Mdm2 (Homo sapiens), …. SaOS-2 split-luciferase Mdm2/MdmX complementation. inhibition, % at 8 µM. hit rate 3% among 330,000;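 active = inhibition of at least 50% at 8 µM in the primary screen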
SKKanGAS inh: S. pyogenes SKKanGAS growth inhibitors in kanamycin, primary screen, streptokinase expression inhibitor project, SKKanGAS strain, BacTiter-Glo luminescence | 6 h | inhibition, % at 7.5 µM | hit rate 1.3% among 300,000 | AID 1662, 2009;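 active = mean replicate score, as percent of positive control median, at least 50; inconclusive = mean below 50 but one replicate at or above 50; inactive = mean and every replicate below 50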;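 note: strain carries kanamycin resistance gene driven by streptokinase promoter and grows in 40 µg/ml kanamycin; loss of luminescence reflects streptokinase promoter inhibition or plain growth inhibition; 0% = median of DMSO wells and 100% = positive control at its reference dose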
CSC inhib: cancer stem cell viability inhibitors, primary screen, luminescence | cancer stem cell-like cells viability | hit rate 1.1% among 300,000 | AID 2717, 2010 | inhibition, % at 7.5 µM; in the data active = inhibition above about 75%; inconclusive = no clear call, values can overlap the other calls; tested in HMLE shEcad cells
Mdm2 MdmX conf: Mdm2-MdmX complex disruptors, retested hits, confirmation, luminescence, single concentration; shares compounds with Mdm2 MdmX PPI; Mdm2-MdmX binding, luminescent assay; inhibition, % at 8 µM; hit rate 55% among 10,000; in the data active = inhibition above about 40%
FLuc counter: full-length luciferase signal inhibition, confirmation, counter-screen for Mdm2/MdmX interaction inhibitor project, cell-based, single concentration, SaOS-2; shares compounds with Mdm2 MdmX PPI; SaOS-2 full-length luciferase counterscreen, luminescence; inhibition, % at 8 µM; hit rate 77% among 6,200;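 active = mean inhibition at 8 µM reaching about 37%, which flags the compound as non-specific, limit read from the data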;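 note: p53-null SaOS-2 cells with luciferase driven by a doxycycline-inducible promoter; compound on cells about two nights before reading with doxycycline added after day one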
An asterisk follows results filed as active; ? = inconclusive; · = no result given. Hits are enriched below; roughly 5.4% of the tested compounds scored in any of these assays.

SMILES | T cruzi repl | aSyn UTR inh | Mdm2 MdmX PPI | SKKanGAS inh | CSC inhib | Mdm2 MdmX conf | FLuc counter
Cc1ccc2c(c1)-c1nc3ccccc3cc1C2=NC1CCCCC1 | · | · | · | · | 38 | · | ·
O=C(Nc1ccc(N2CCOCC2)cc1)c1cnccn1 | -1 | 67* | 54* | 1 | -9 | 32 | ·
O=C(Nc1ccccc1N1CCOCC1)c1cnccn1 | -1 | 16 | 5 | -4 | -2 | · | ·
CC(C)NC(=O)C(C)Oc1ccc(S(=O)(=O)NCc2ccc3c(c2)OCO3)cc1 (stereo unspecified) | -3 | -29 | -28 | 20 | -17 | · | ·
CC1(C)CC2(CCCN(CC(O)(c3ccccc3)c3ccccc3)C2)CCO1 (stereo unspecified) | 26 | -12 | -3 | -2 | 1 | · | ·
COc1ccc(/C=N/NC(=O)c2cccnc2)cc1COc1ccc([N+](=O)[O-])cc1 | 7 | -75 | 51* | 10 | 41 | 37 | 81*
COc1ccc(-c2csc(NC(=S)NC(=O)c3ccco3)n2)cc1Br | -8 | 4 | 82* | -16 | 72 | 56* | 23
CC1=C(C(=O)OCc2ccc3c(c2)OCO3)C(c2ccc(Cl)cc2)NC(=O)N1 (stereo unspecified) | -9 | 41 | 84* | -11 | · | 92* | 51*
COc1ccc(/C=N/NC(=O)c2[nH]c3ccc(Br)cc3c2-c2ccccc2)c(C(=O)O)c1OC | -14 | -8 | -10 | -1 | 41 | · | ·
O=C(COC(=O)c1ccccc1C(=O)c1ccc(Cl)c([N+](=O)[O-])c1)NC1CCCCCC1 | ? | -7 | 96* | -22 | -6 | 100* | 51*
Cn1c2ccccc2c2c(C(=O)N3CCN(c4ccccc4)CC3)cn(C3CCCC3)c(=O)c21 | 1 | 14 | 9 | 19 | 56 | · | ·
CCN(CC)S(=O)(=O)c1cc(NC(=O)C2CSC3(C)CCC(=O)N23)ccc1C (stereo unspecified) | · | · | -29 | · | · | · | ·
COCCOC(=O)c1[nH]c2c(c1C)C(=O)CC(c1cc(OC)ccc1OC)C2 (stereo unspecified) | -40 | -27 | 48 | -3 | 54 | · | ·
Cc1ccc(C=C2C(Cl)=C(Cl)C(Cl)=C2Cl)cc1 | -24 | -29 | 20 | 78* | 100* | · | ·
CC(C)C(=O)N1CCN(c2ccc(NC(=O)c3ccc4c(c3)OCCO4)cc2Cl)CC1 | 7 | -109 | 60* | 12 | · | 80* | 65*
O=C(Nc1ccc(N2CCOCC2)cc1)c1cnsn1 | 2 | 106* | 70* | 1 | · | 68* | 32
Cc1ccc(-c2c[n+](CC(=O)OCc3ccccc3)c3n2CCC3)cc1 | 3 | 18 | -1 | -3 | 6 | · | ·
Cc1nn(-c2ccccc2)c2sc(C(=O)NC3CCCCC3)cc12 | 15 | -2 | 20 | 11 | 45 | · | ·
COc1cc(/C=N/NC(=O)C(=O)NCC2CCCO2)cc(Cl)c1O (stereo unspecified) | 9 | 14 | 6 | 0 | -7 | · | ·
O=[N+]([O-])c1ccc(N2CCC(O)CC2)nc1 | -17 | -6 | 24 | 1 | 5 | · | ·
CCC(C)NC(=S)Nc1ccccc1 (stereo unspecified) | -6 | 18 | 20 | -6 | · | · | ·
Cc1cc(C)c2nc(NNC(=O)c3ccc(S(=O)(=O)N4CCc5ccccc5C4)cc3)sc2c1 | 59* | 75* | 82* | 78* | 104* | 86* | 38*
CN(Cc1ccco1)c1ncnc2ccc(-c3ccc4c(ccn4C)c3)cc12 | · | · | 51* | · | 84* | 53* | 66*
COc1cc(NC(=O)c2ccc(F)cc2)ccc1NC(=O)c1cc2ccccc2o1 | -17 | 4 | 19 | 6 | -10 | · | ·
O=C1/C(=C/c2ccccc2)SC(=S)N1CCCC(=O)N1CCCCC1CCO (stereo unspecified) | -1 | -3 | 85* | -3 | 15 | 57* | 37*

Source: PubChem BioAssay
